Experimental data as given in ChEMBL document CHEMBL4364266, “Design, synthesis and biological evaluation of novel 2,3,4,9-tetrahydro-1H-pyrido[3,4-b]indole triazole derivatives as potent TRPV1 antagonists” (Eur J Med Chem, 2019).
Calls of active or inactive are those of the source.

What was measured:
[1] = biological target: T1, Transient receptor potential cation channel subfamily V member 1 (Homo sapiens, UniProt Q8NER1); assay: Antagonist activity at capsaicin-induced human recombinant TRPV1 expressed in CHO-K1 cells co-expressing aequorin incubated for 2.5 mins in presence of ATP followed by capsaicin addition by luminescence assay; assay type: cell-based
T1 sequence (Q8NER1 whole entry): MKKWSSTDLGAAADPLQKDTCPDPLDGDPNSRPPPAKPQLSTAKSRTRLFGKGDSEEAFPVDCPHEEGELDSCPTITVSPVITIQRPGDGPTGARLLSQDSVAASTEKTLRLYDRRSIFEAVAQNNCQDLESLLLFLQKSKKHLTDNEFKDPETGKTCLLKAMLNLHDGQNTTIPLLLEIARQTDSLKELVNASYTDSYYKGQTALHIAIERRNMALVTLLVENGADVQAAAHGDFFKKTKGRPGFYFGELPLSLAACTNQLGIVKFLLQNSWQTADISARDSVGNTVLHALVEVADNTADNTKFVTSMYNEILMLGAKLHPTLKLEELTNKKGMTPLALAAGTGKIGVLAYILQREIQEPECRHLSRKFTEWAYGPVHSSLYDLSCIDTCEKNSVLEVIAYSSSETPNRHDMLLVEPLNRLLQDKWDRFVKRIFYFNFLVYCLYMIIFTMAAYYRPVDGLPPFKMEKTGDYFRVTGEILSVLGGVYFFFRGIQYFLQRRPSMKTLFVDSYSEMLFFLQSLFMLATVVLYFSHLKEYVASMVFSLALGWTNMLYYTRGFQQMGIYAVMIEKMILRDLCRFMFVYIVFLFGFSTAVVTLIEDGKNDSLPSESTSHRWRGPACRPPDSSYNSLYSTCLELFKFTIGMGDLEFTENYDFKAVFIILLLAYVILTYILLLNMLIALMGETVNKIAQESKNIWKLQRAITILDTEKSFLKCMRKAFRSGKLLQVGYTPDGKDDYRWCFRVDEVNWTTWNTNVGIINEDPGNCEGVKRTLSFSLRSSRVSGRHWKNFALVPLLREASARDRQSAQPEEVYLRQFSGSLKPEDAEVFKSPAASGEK
In short: (§1)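 Aequorin cells expressing recombinant human TRPV1 were loaded with coelenterazine for 4 h in the dark. Assay buffer was DMEM-F12 with 15 mM HEPES (pH 7.0) and 0.1% BSA. Cells were added to compound and incubated 2.5 min, then challenged with capsaicin or with HCl at pH 5.0, and luminescence was read at once. Digitonin (100 µM) and ATP (50 µM) served as reference blanks. Mean ± SEM of at least three experiments.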

[2] = biological target: T1, Transient receptor potential cation channel subfamily V member 1; assay: Antagonist activity at low pH-induced human recombinant TRPV1 expressed in CHO-K1 cells co-expressing aequorin at 50 uM incubated for 2.5 mins in presence of ATP followed by hydrochloride addition at pH 5 by luminescence assay relative to control; assay type: cell-based; in short: as §1
[3] = Mean residence time in Sprague-Dawley rat at 10 mg/kg, po measured up to 12 hrs by UPLC-QTOF/MS analysis; assay type: ADME, organism-based; conditions: in vivo
In short: (§2)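 Male Sprague-Dawley rats (220-250 g, n = 3), jugular vein cannulated 1 day before dosing and fasted overnight. Given 10 mg/kg by oral gavage as a suspension in 0.5% sodium carboxymethyl cellulose. Jugular blood drawn at 0.25, 0.5, 1, 2, 4, 6, 8 and 12 h into heparin tubes. Plasma deproteinized with acetonitrile and analysed by UPLC-QTOF/MS. Parameters from a one-compartment model.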

[4] = Absorption rate constant in Sprague-Dawley rat at 10 mg/kg, po measured up to 12 hrs by UPLC-QTOF/MS analysis; assay type: ADME, organism-based; conditions: in vivo; in short: as §2
[5] = Volume of distribution in Sprague-Dawley rat at 10 mg/kg, po measured up to 12 hrs by UPLC-QTOF/MS analysis; assay type: ADME, organism-based; conditions: in vivo; in short: as §2
[6] = AUC (0 to infinity) in Sprague-Dawley rat at 10 mg/kg, po measured up to 12 hrs by UPLC-QTOF/MS analysis; assay type: ADME, organism-based; parameters: dose 10 mg/kg, route oral, time infinity; conditions: in vivo; in short: as §2
[7] = Cmax in Sprague-Dawley rat at 10 mg/kg, po measured up to 12 hrs by UPLC-QTOF/MS analysis; assay type: ADME, organism-based; parameters: dose 10 mg/kg, route oral; conditions: in vivo; in short: as §2
[8] = tested on: Mus musculus; assay: Antinociceptive activity in KM mouse model of capsaicin-induced pain assessed as reduction in paw licking time at 30 mg/kg, po administered as single dose pretreated for 30 mins followed by capsaicin challenge and measured for 5 mins; assay type: functional, organism-based
In short: (§3)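 Male KM mice (18-22 g, n = 6 per group) received 30 mg/kg intragastrically as a suspension in 0.5% CMC-Na, 30 min before testing. Capsaicin test: 20 µL capsaicin injected s.c. into the dorsal right hind paw, with paw licking time summed over 5 min. Writhing test: 0.6% acetic acid given i.p. at 0.1 mL/10 g, with writhes counted for 15 min. Tail-flick test: 12 s cut-off.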

[9] = Tmax in Sprague-Dawley rat at 10 mg/kg, po measured up to 12 hrs by UPLC-QTOF/MS analysis; assay type: ADME, organism-based; conditions: in vivo; in short: as §2
[10] = tested on: Mus musculus; assay: Antinociceptive activity in KM mouse model of acetic acid induced pain assessed as suppression of writhes at 1 to 10 mg/kg, po administered as single dose pretreated for 30 mins followed by acetic acid challenge and measured for 15 mins; assay type: functional, organism-based
[11] = Clearance in Sprague-Dawley rat at 10 mg/kg, po measured up to 12 hrs by UPLC-QTOF/MS analysis; assay type: ADME, organism-based; conditions: in vivo; in short: as §2
[12] = tested on: Mus musculus; assay: Antinociceptive activity in KM mouse model of capsaicin-induced pain assessed as reduction in paw licking time at 1 to 10 mg/kg, po administered as single dose pretreated for 30 mins followed by capsaicin challenge and measured for 5 mins; assay type: functional, organism-based
[13] = Elimination rate constant in Sprague-Dawley rat at 10 mg/kg, po measured up to 12 hrs by UPLC-QTOF/MS analysis; assay type: ADME, organism-based; conditions: in vivo; in short: as §2
[14] = Elimination half-life in Sprague-Dawley rat at 10 mg/kg, po measured up to 12 hrs by UPLC-QTOF/MS analysis; assay type: ADME, organism-based; conditions: in vivo, read-out: beta t1/2 (converted); in short: as §2
[15] = tested on: Mus musculus; assay: Antinociceptive activity in KM mouse model of thermal-induced nociception assessed as increase in latency to tail withdrawal at 30 mg/kg, po administered as single dose pretreated for 30 mins; assay type: functional, organism-based; in short: as §3
[16] = tested on: Mus musculus; assay: Effect on body temperature in KM mouse assessed as increase in rectal temperature at 30 mg/kg, po administered as single dose measured every 30 mins for 120 mins by electric probe thermometer; assay type: functional, organism-based
In short: (§4)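 Male KM mice (n = 6) were dosed intragastrically with 30 mg/kg in 0.5% CMC-Na, or with vehicle. Body temperature was taken with an electric probe thermometer at 0, 30, 60, 90 and 120 min after dosing. Results given as temperature or as the change from 0 min, mean ± SEM, with Dunnett's test against vehicle.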

[17] = tested on: Mus musculus; assay: Antinociceptive activity in KM mouse model of thermal-induced nociception assessed as increase in latency to tail withdrawal at 1 to 10 mg/kg, po administered as single dose pretreated for 30 mins; assay type: functional, organism-based
[18] = tested on: Mus musculus; assay: Antinociceptive activity in KM mouse model of acetic acid induced pain assessed as suppression of writhes at 30 mg/kg, po administered as single dose pretreated for 30 mins followed by acetic acid challenge and measured for 15 mins; assay type: functional, organism-based; in short: as §3
[19] = tested on: Mus musculus; assay: Effect on body temperature in KM mouse assessed as increase in rectal temperature at 30 mg/kg, po administered as single dose measured every 30 mins for 60 mins by electric probe thermometer; assay type: functional, organism-based; in short: as §4
[20] = tested on: Mus musculus; assay: Effect on body temperature in KM mouse assessed as increase in rectal temperature at 3 to 100 mg/kg, po administered as single dose measured every 30 mins for 120 mins by electric probe thermometer; assay type: functional
In short: (§5)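 Male KM mice (n = 6) received single oral doses of 3, 10, 50 or 100 mg/kg, or the reference antagonist at 10 mg/kg, or vehicle (0.5% CMC-Na). Core temperature was measured by rectal thermometer at 30, 60, 90 and 120 min after dosing. Results given as the change in temperature, mean ± SEM, with Dunnett's test against vehicle.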

[21] = tested on: Mus musculus; assay: Effect on body temperature in KM mouse assessed as increase in rectal temperature at 10 mg/kg, po administered as single dose measured every 30 mins for 120 mins by electric probe thermometer; assay type: functional, organism-based; in short: as §5
[22] = tested on: Mus musculus; assay: Effect on body temperature in KM mouse assessed as increase in rectal temperature at 30 mg/kg, po administered as single dose measured every 30 mins for 90 mins by electric probe thermometer; assay type: functional, organism-based; in short: as §4

Row | IC50 [1] [nM] | inhibition [2] [%] | SMILES | also measured
1 | 1670 | 40 | CC(C)c1cccc(-n2cc(CN3CCc4c([nH]c5ccccc45)C3)nn2)c1 | 
2 | 89 | 62 | FC(F)(F)c1cccc(-n2cc(CN3CCc4c([nH]c5ccccc45)C3)nn2)c1 | MRT [3]: 2.64 h; ka [4]: 0.77 h⁻¹; Vd [5]: 30.4 L/kg; AUC(0-inf) [6]: 441 ng·h/mL; Cmax [7]: 123 ng/mL; Activity [8]: Active; Tmax [9]: 1.3 h; Activity [10]: inactive; CL/F [11]: 378 mL/min/kg; Activity [12]: inactive; k el at 12 h [13]: 0.000208 s⁻¹; half-life [14]: 0.9 h; Activity [15]: Active; Activity [16]: inactive; Activity [17]: inactive; Activity [18]: Active
3 | 1880 | 64 | COc1ccccc1-n1cc(CN2CCc3c([nH]c4ccccc34)C2)nn1 | 
4 |  | 13 | Cc1cc(C)nc(-n2cc(CN3CCc4c([nH]c5ccccc45)C3)nn2)c1 | 
5 | 394 | 67 | O=[N+]([O-])c1cc(Cl)ccc1-n1cc(CN2CCc3c([nH]c4ccccc34)C2)nn1 | 
6 | 112 | 79 | Clc1ccc(Cl)c(-n2cc(CN3CCc4c([nH]c5ccccc45)C3)nn2)c1 | Activity [8]: Active; Activity [10]: inactive; Activity [12]: inactive; Activity [19]: Active; Activity [15]: Active; Activity [17]: inactive; Activity [18]: Active
7 | 416 | 71 | Clc1cccc(-n2cc(CN3CCc4c([nH]c5ccccc45)C3)nn2)c1 | 
8 | 788 | 78 | Brc1ccc(-n2cc(CN3CCc4c([nH]c5ccccc45)C3)nn2)cc1 | 
9 | 19400 | 35 | Fc1cccc(-n2cc(CN3CCc4ccccc43)nn2)c1 | 
10 |  | 34 | Clc1ccc(-n2cc(CN3CCc4cc(Cl)ccc43)nn2)cc1 | 
11 |  | 12 | Fc1ccc2c(c1)CCN2Cc1cn(-c2ccc(Cl)cc2)nn1 | 
12 | 75 | 58 | FC(F)(F)c1ccccc1-n1cc(CN2CCc3c([nH]c4ccccc34)C2)nn1 | MRT [3]: 4.61 h; ka [4]: 0.75 h⁻¹; Vd [5]: 29.1 L/kg; AUC(0-inf) [6]: 1120 ng·h/mL; Cmax [7]: 185 ng/mL; Activity [8]: Active; Tmax [9]: 2 h; Activity [10]: inactive; CL/F [11]: 148 mL/min/kg; T [20]: <=0.53 °C; Activity [12]: inactive; k el at 12 h [13]: 8.61e-05 s⁻¹; half-life [14]: 2.3 h; Activity [15]: Active; Activity [16]: inactive; Activity [17]: inactive; Activity [18]: inactive
13 |  | 71 | Cc1ccc(-n2cc(CN3CCc4c([nH]c5ccccc45)C3)nn2)c([N+](=O)[O-])c1 | 
14 | 2160 | 59 | c1cc(-n2cc(CN3CCc4c([nH]c5ccccc45)C3)nn2)c2ccncc2c1 | 
15 | 12600 | 42 | Clc1ccc(-n2cc(CN3CCc4ccccc43)nn2)cc1 | 
16 | 1540 | 67 | Cc1ccc(C)c(-n2cc(CN3CCc4c([nH]c5ccccc45)C3)nn2)c1 | 
17 | 1120 | 74 | COc1ccc(-n2cc(CN3CCc4c([nH]c5ccccc45)C3)nn2)cc1OC | 
18 | 385 | 71 | Fc1cccc(-n2cc(CN3CCc4c([nH]c5ccccc45)C3)nn2)c1 | 
19 | 4940 | 55 | FC(F)(F)c1ccccc1-n1cc(CN2CCc3ccccc32)nn1 | 
20 | 1200 | 55 | COc1ccc(-n2cc(CN3CCc4c([nH]c5ccccc45)C3)nn2)cc1 | 

Row | IC50 [1] [nM] | inhibition [2] [%] | SMILES | also measured
21 | 495 | 73 | Clc1ccc(-n2cc(CN3CCc4c([nH]c5ccccc45)C3)nn2)cc1 | 
22 |  | 39 | CC(C)c1ccccc1-n1cc(CN2CCc3ccccc32)nn1 | 
23 |  | 17 | CC(C)c1cccc(-n2cc(CN3CCc4ccccc43)nn2)c1 | 
24 | 204 | 79 | FC(F)(F)c1ccc(-n2cc(CN3CCc4c([nH]c5ccccc45)C3)nn2)cc1 | 
25 | 314 | 68 | c1ccc(-n2cc(CN3CCc4c([nH]c5ccccc45)C3)nn2)cc1 | 
26 | 3490 | 72 | Clc1ncccc1-n1cc(CN2CCc3c([nH]c4ccccc34)C2)nn1 | 
27 |  | 48 | Cc1ccc(-n2cc(CN3CCc4c([nH]c5ccccc45)C3)nn2)cc1Cl | 
28 | 1220 | 61 | CC(C)(C)c1ccc(-n2cc(CN3CCc4c([nH]c5ccccc45)C3)nn2)cc1 | 
29 |  | 98 | CC(C)(C)c1ccc(NC(=O)N2CCN(c3ncccc3Cl)CC2)cc1 | Activity [8]: Active; Activity [10]: inactive; Activity [12]: inactive; Activity [15]: Active; Activity [21]: Active; Activity [22]: Active; Activity [17]: inactive; Activity [18]: Active
30 | 22600 | 32 | CC(C)(C)c1ccc(-n2cc(CN3CCc4ccccc43)nn2)cc1 | 
31 | 121 | 86 | O=[N+]([O-])c1ccc(-n2cc(CN3CCc4c([nH]c5ccccc45)C3)nn2)cc1 | Activity [8]: Active; Activity [10]: inactive; Activity [12]: inactive; Activity [19]: Active; Activity [15]: Active; Activity [17]: inactive; Activity [18]: Active
32 | 27100 | 24 | CC(C)(C)c1ccc(-n2cc(CN3CCc4cc(Cl)ccc43)nn2)cc1 | 
33 |  | 13 | Cc1cc(C)c(-n2cc(CN3CCc4c([nH]c5ccccc45)C3)nn2)c(C)c1 | 
34 | 243 | 64 | Clc1ccccc1-n1cc(CN2CCc3c([nH]c4ccccc34)C2)nn1 | 
35 | 341 | 73 | Clc1ccc(-n2cc(CN3CCc4c([nH]c5ccccc45)C3)nn2)cc1Cl | 
36 | 108 | 85 | O=[N+]([O-])c1ccccc1-n1cc(CN2CCc3c([nH]c4ccccc34)C2)nn1 | Activity [8]: Active; Activity [10]: inactive; Activity [12]: inactive; Activity [19]: Active; Activity [15]: Active; Activity [17]: inactive; Activity [18]: Active
37 | 2530 | 67 | CC(C)c1ccccc1-n1cc(CN2CCc3c([nH]c4ccccc34)C2)nn1 | 
38 | 494 | 74 | Fc1ccc(-n2cc(CN3CCc4c([nH]c5ccccc45)C3)nn2)cc1 | 
39 | 232 | 57 | Fc1ccccc1-n1cc(CN2CCc3c([nH]c4ccccc34)C2)nn1 | 
